Source: PubChem (The Scripps Research Institute Molecular Screening Center)
TCR CD3 inh – blocks the human TCR-CD3 interaction. TAMRA-labeled TCR probe fluorescence, biochemical. AID 651800. hit rate 0.37% among 360,000. inhibition, % at 9.4 µM; in the data active = inhibition above about 19%;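 also: recombinant mutant TCR 2C K166C tagged with TAMRA read by polarization; 0% = receptor in buffer alone and 100% = receptor with positive control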
HTRA1 inh – HTRA1 (human) protease inhibition | Q92743 | recombinant HTRA1, FP-rhodamine activity-based probe, fluorescence polarization | inhibition, % at 5.96 µM | hit rate 0.5% among 340,000; in the data active = inhibition above about 36%;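 also: 0% = enzyme with DMSO and 100% = wells lacking enzyme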
Target sequence (Q92743 whole entry, looked up): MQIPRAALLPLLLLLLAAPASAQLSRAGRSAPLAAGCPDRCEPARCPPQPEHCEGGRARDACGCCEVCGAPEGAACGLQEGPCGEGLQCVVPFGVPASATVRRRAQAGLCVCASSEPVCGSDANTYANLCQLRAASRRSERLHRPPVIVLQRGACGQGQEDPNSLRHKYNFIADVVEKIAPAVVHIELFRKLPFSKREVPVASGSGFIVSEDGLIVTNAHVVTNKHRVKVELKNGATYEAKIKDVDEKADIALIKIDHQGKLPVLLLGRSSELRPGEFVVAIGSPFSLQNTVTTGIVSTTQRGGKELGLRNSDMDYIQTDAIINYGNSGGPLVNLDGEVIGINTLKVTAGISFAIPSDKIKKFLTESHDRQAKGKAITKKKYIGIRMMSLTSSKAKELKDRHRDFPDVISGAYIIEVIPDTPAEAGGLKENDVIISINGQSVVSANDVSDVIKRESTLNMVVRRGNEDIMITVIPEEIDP
PRMT1 inh – inhibitors of human PRMT1; hit rate 1.3% among 370,000; inhibition, % at 2.79 µM; recombinant PRMT1, activity-based probe fluorescence polarization; Q99873;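 active = inhibition above about 21% made by adding two undisclosed values, limit read from the data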
SIAE primary – inhibitors of human sialic acid acetylesterase SIAE. Q9HAT2. SIAE FP-Rh probe binding, fluorescence polarization. inhibition, % at 9.66 µM. hit rate 0.69% among 370,000. AID 1053197;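 active = inhibition above a cutoff: mean of compounds within the control limits plus 3 SD of those, cut at about 17% in these data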;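 also: 0% = plate median of compound wells and 100% = probe without SIAE protein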
rCAG binder – r(CAG) repeat RNA binding; TO-PRO-1 dye displacement fluorescence; inhibition, % at 3 µM; hit rate 1.3% among 370,000; AID 651821;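 active = inhibition above the plate cutoff, the mean of all test compounds on that plate plus 3 SD, cut at about 35% in these data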;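 also: 0% = DMSO alone and 100% = 100 µM mitoxantrone as full dye displacement; higher means more dye released from RNA so lower well fluorescence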
mABHD4 FP – inhibitors of mouse ABHD4; AID 720543; hit rate 0.54% among 370,000; inhibition, % at 8.92 µM; Q8VD66; purified mABHD4, FP-Rh probe fluorescence polarization;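 active = inhibition exceeding the mean over every tested compound plus 3 SD, cut at about 30% in these data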;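 also: 0% = plate median of compound wells and 100% = S159A mutant with DMSO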
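Test system: mABHD4 protein | Buffer or medium: HEPES pH 7.0 buffer, 150 mM NaCl, 0.01% Pluronic F-127 | Probe or stimulus: FP-Rh fluorescent activity-based probe, added after compound pre-incubation | Timing: Pre-incubation 45 min, probe exposure 60 min, at 25 °C | Technique: Fluorescence polarization, excitation 525 nm, emission 598 nm, BODIPY TMR filters | Repeats: Single well per compound (singlicate)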
PRMT1 inh conf – confirmation of human PRMT1 inhibitors | shares compounds with PRMT1 inh | recombinant His-PRMT1, activity-based probe fluorescence polarization | inhibition, % at 2.79 µM | hit rate 42% among 3,300;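 active = mean inhibition across replicates above the hit cutoff derived for the earlier primary screen, cut at about 22% in these data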
An asterisk follows results filed as active; x = no result given. Compounds with a hit are over-represented: about 3.5% of the library has one in this group of screens.

SMILES	TCR CD3 inh	HTRA1 inh	PRMT1 inh	SIAE primary	rCAG binder	mABHD4 FP	PRMT1 inh conf
COc1ccc(C(=O)/C=C/C(=O)N(CC(=O)NC2CCCCC2)CC2CCCO2)c(O)c1 (stereo not drawn)	6.1	-14.9	33.9*	-3.8	-3.4	1.7	41.5*
CCOC(=O)c1ccc(N2C(=O)CC(Sc3nnc(C)s3)C2=O)cc1 (stereo not drawn)	1.0	-3.2	71.7*	4.6	9.6	-5.1	75.9*
O=c1c([N+](=O)[O-])c(Cl)c2ccccc2n1Cc1ccccc1	x	x	42.6*	6.0	x	6.9	36.0*
CCOC(=O)C1CCN(c2nc(N)c3c(N)nc(SCC(=O)O)cc3c2C#N)CC1	7.4	15.0	55.4*	-2.3	34.8*	26.2	26.3*
CCn1nc(C)cc1-c1nnc(SCC(=O)Nc2ccccc2)n1CCCOC	-7.2	8.3	2.2	-7.1	-8.8	1.2	x
O=C1CCC[C@H]2C[C@H](NCc3ccc(Cl)cc3)CC[C@]23CCCN13	x	x	2.8	3.4	x	3.6	x
COC(=O)[C@]12C[C@H](CC(=O)N3CCN(C(=O)C4CC4)CC3)C(=O)N(Cc3cccc4ccccc34)C1=C[C@H](C1CCCC1)O[C@@H]2C	x	x	1.7	1.6	9.4	-5.1	x
CC1(C)Cc2c(c(N3CCOCC3)nc3sc(C(N)=O)c(N)c23)CO1	-11.4	0.4	37.4*	3.8	5.6	-0.3	7.3
CC[n+]1c(C)sc2c3ccsc3ccc21	-9.8	-6.0	37.9*	-7.6	4.7	-8.6	63.8*
S=C(NCC1CCCCC1)OC1CCC12CCC(c1ccccc1)CC2 (stereo not drawn)	x	x	3.3	0.2	3.7	-2.1	x
CCOC(=O)CN1C(=O)N(c2ccc(OC)cc2)[C@H]2CC3c4ccccc4C[C@]3(C)[C@@H](C(=O)N(C)C3CCCCC3)C[C@H]21 (stereo partly drawn)	-4.3	x	-2.5	-4.4	5.7	-4.6	x
Nc1ccccc1SCc1ccccc1Cl	-11.9	x	13.6	-2.0	-0.4	-1.0	x
CCOC(=O)[C@@]12CCCC3=C1N(CCC3)C(=O)[C@H]2CC(=O)N1CCN(C(=O)c2ccco2)CC1	x	x	-1.0	7.6	-1.8	5.7	x
CC(=O)NNC(=S)NC(=O)c1cccc([N+](=O)[O-])c1	15.1	-4.9	48.1*	-2.1	0.1	-8.2	0.4
CCN1/C(=C/C(C)=C/c2sc3ccccc3[n+]2CC)Sc2ccccc21	-107.2	-240.8	97.8*	-238.1	16.0	-122.7	-7.6
C=CC[C@@H]1NN2C(=O)[C@@H](CCc3ccccc3)[C@@H]3c4ccccc4C=NN3[C@@H]2c2ccccc21	x	x	-1.3	-5.6	6.7	3.0	x
O=[N+]([O-])c1ccc(N=Cc2sc3ccccc3c2O)cc1	2.3	-1.1	48.7*	-1.9	-0.9	-4.2	5.9
CCOC(=O)C1=C(C)N=c2s/c(=C/c3cccc([N+](=O)[O-])c3O)c(=O)n2C1c1ccccc1 (stereo not drawn)	3.8	11.5	48.5*	-2.3	33.1	6.5	40.6*
Cn1c(CS/C(N)=N/N=C/c2ccccc2)c(Br)c(=O)n1-c1ccccc1	-1.0	2.9	42.0*	6.5	2.4	7.8	55.7*
Cc1ccc(/C=c2\sc3n(c2=O)CN(c2cccc(Br)c2)CN=3)o1	2.8	-6.6	33.9*	1.8	0.6	19.4	4.3
COc1ccc(/C=C2\SC(=S)N(N3CCOCC3)C2=O)c(OC)c1	0.0	4.9	1.4	-7.7	1.4	3.1	x
COC(=O)C1=C(C)N(Cc2cccc(C(F)(F)F)c2)C(=NCC2CC2)NC1c1cccc(F)c1 (stereo not drawn)	2.8	x	-2.5	-1.8	6.9	18.5	x
CCOC(=O)[C@@]12CCCC=C1N(CCc1ccc(Cl)cc1)C(=O)[C@H]2CC(=O)N1CCCCC1	x	x	-4.8	6.5	3.2	7.3	x
Cc1sc(NC(=O)CSc2nnc(C)c(=O)[nH]2)c(C#N)c1C	-3.6	-1.5	26.6*	-3.1	16.1	5.8	23.7*
Cc1ccc(C)c(S(=O)(=O)N2CCN(Cc3cc4c(cc3O)OCO4)CC2)c1	-6.1	-5.4	45.5*	10.6	5.9	-12.5	8.3
SMILES	TCR CD3 inh	HTRA1 inh	PRMT1 inh	SIAE primary	rCAG binder	mABHD4 FP	PRMT1 inh conf
CCOC(=O)[C@H](Cc1ccccc1)NC(=O)[C@H]1C[C@@]2(N3CCCCC3)c3ccccc3N(C(=O)OC(C)(C)C)[C@H]2N1C(=O)OC(C)(C)C	x	x	2.6	5.5	6.3	-5.6	x
CC(C)n1cc(/C=C2\NC(=O)N(c3cccc(Cl)c3)C2=O)c2ccccc21	-4.7	2.2	-1.4	5.2	6.5	1.9	x
CC1(C(=O)CSc2nc3ccccc3s2)CCC(=O)O1 (stereo not drawn)	10.9	5.7	28.9*	5.7	4.8	2.4	22.1*
Cc1nn(CCC(=O)NNC(=O)Nc2ccc(Cl)cc2)c(C)c1[N+](=O)[O-]	x	x	-4.2	2.4	2.9	7.2	x
CCCCCCOc1ccc(N2C(=O)CC(N3CCC(C(=O)OCC)CC3)C2=O)cc1 (stereo not drawn)	-8.6	-4.0	8.7	-0.3	-3.6	4.0	x
N#Cc1cccc(C(=O)C(=O)N2CCC(c3ccccc3)CC2)c1	-2.4	x	0.1	-7.8	3.5	-10.1	x
CCC(=O)/C=C1\Sc2ccc(OC)cc2N1CC	1.3	0.3	52.4*	0.1	-1.4	-3.1	19.1
Cc1cc(C)cc(N2C(=O)CC(Sc3ccccc3C(=O)O)C2=O)c1 (stereo not drawn)	-1.4	6.5	48.5*	-2.3	-0.8	5.9	17.9
COc1ccc(NC(=O)C(c2ccc(OC)cc2)n2c(=O)c(-c3ccco3)nc3ccccc32)cc1 (stereo not drawn)	-1.0	x	2.2	-16.1	17.0	-18.1	x
COc1ccc(-c2cc(C(F)(F)F)c3c(N)c(C(=O)NCCSC)sc3n2)cc1	-0.8	-11.6	2.9	-5.5	-1.8	0.2	x
CC(=O)NC1=NC(=O)/C(=C/c2cc(C)n(-c3cccc(C(=O)O)c3)c2C)S1	6.8	x	57.1*	-4.5	23.8	8.8	9.3
S=C(NCc1ccccc1)NNc1nc2ccccc2[nH]1	6.2	9.8	39.4*	8.3	7.0	15.4	67.0*
Cc1cccc(C)c1NC(=O)COC(=O)CCc1c[nH]c2ccccc12	15.5	0.5	30.1*	6.4	-0.1	9.8	-1.1
Nc1cccn2c(-c3ccc(Cl)cc3)cnc12	2.1	19.2	41.7*	1.5	6.1	17.8	-0.6
COc1ccc(Cn2ccc3ccc(-c4ccc5ccn(Cc6ccc(F)cc6)c5c4)cc32)cc1	x	x	2.5	-0.8	14.2	3.0	x
Cc1ccc(N2C(=O)c3cccc4c(N)ccc(c34)C2=O)c2cccnc12	13.4	10.7	94.1*	-38.0	-251.2	4.3	119.2*
CCOc1ccccc1NC(=O)c1c(NC(=O)CCC(=O)O)sc2c1CCCCC2	1.2	3.4	25.4*	3.6	26.5	1.8	-3.7
O=C1CCC[C@H]2C[C@H](NCc3cccs3)CC[C@]23CCCN13	x	x	-1.6	3.0	x	1.8	x
CCn1c(C(=O)N2CCc3ccccc3C2)cc2sccc21	-7.2	-5.6	25.4*	10.8	7.6	-4.0	13.5
COc1cccc(-n2cc(-c3ccc(F)cc3)[nH]c2=S)c1	-0.4	2.2	14.2	8.0	2.5	0.4	x
